What was measured:
[1] = test system: Human immunodeficiency virus 2; assay: Antiviral activity against HIV2 ROD infected in human MT4 cells assessed as inhibition of virus-induced cytopathic effect after 4 days by MTT assay; type: functional, organism-based; settings: Human immunodeficiency virus 2, ISOLATE ROD, MT4, 96 h
Plasmodium falciparum = assay: Antiplasmodial activity against chloroquine-resistant Plasmodium falciparum W2 infected in human A+ erythrocytes assessed as inhibition of parasite proliferation after 48 hrs; type: functional, organism-based; settings: W2, 48 h
Summary of the method: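 W2 parasites were cultured in RPMI 1640 with 25 mM HEPES, 25 mM NaHCO3 and 10% A+ human serum at 2.5% hematocrit, at 37 °C under 10% O2/6% CO2/84% N2. After 48 h exposure without medium change, cells were stained with hydroethidine (0.05 mg/mL in PBS, 20 min, dark, 37 °C). Parasitaemia was read by flow cytometry. IC50 came from three independent experiments.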

[2] = test system: Human immunodeficiency virus 1; assay: Antiviral activity against HIV1 3B infected in human MT4 cells assessed as inhibition of virus-induced cytopathic effect after 4 days by MTT assay; type: functional, organism-based; settings: Human immunodeficiency virus 1, 3B, MT4, 96 h
[3] = Cytotoxicity against human MT4 cells after 4 days by MTT assay; type: cell-based
Summary of the method: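 Uninfected MT-4 cells were run in parallel with the antiviral test under the same conditions: 10⁵ cells/mL, serial compound dilutions from DMSO stocks, 4 days at 37 °C. Viability was read by MTT. CC50 is the concentration that lowers viability of uninfected cells by 50%.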

THP-1 = assay: Cytotoxicity against human THP1 cells using propidium iodide staining after 72 hrs by flow cytometry; type: cell-based; settings: THP-1, 72 h
[4] = Selectivity index, ratio of IC50 for human THP1 cells to IC50 for chloroquine-resistant Plasmodium falciparum W2; type: toxicity, cell-based, THP-1; settings: read-out: Selectivity Index

SMILES | IC50 [1] | IC50 (Plasmodium falciparum) | IC50 [2] | CC50 at 96 h [3] | IC50 (THP-1) | selectivity ratio [4]
Nc1ccc2oc(-c3ccccc3)c(O)c(=O)c2c1 | 216 µM | > 27 µM | 216 µM | 216 µM | 27 µM | –
Nc1ccc2oc(-c3ccc(C(F)(F)F)cc3)cc(=O)c2c1 | 273 µM | > 1.9 µM | 273 µM | 273 µM | 1.9 µM | –
COc1cccc(-c2cc(=O)c3cc(NC(C)=O)ccc3o2)c1 | > 404 µM | > 10 µM | > 404 µM | > 404 µM | 10 µM | –
CC(=O)Nc1ccc2oc(-c3ccc(C(F)(F)F)cc3)cc(=O)c2c1 | 330 µM | > 10 µM | 330 µM | 330 µM | 10 µM | –
COc1cccc(-c2oc3ccc(NC(C)=O)cc3c(=O)c2OC)c1 | 369 µM | > 5 µM | 369 µM | 369 µM | 5 µM | –
COc1c(-c2ccc(C(F)(F)F)cc2)oc2ccc(NC(C)=O)cc2c1=O | 332 µM | 39 µM | 332 µM | 332 µM | > 125 µM | > 3.2
COc1ccc(-c2cc(=O)c3cc(NC(C)=O)ccc3o2)cc1 | 226 µM | > 50 µM | 226 µM | 226 µM | 74 µM | –
COc1ccccc1-c1oc2ccc(NC(C)=O)cc2c(=O)c1O | 385 µM | 50 µM | 385 µM | 385 µM | > 125 µM | > 2.5
Nc1ccc2oc(-c3cccc(C(F)(F)F)c3)c(O)c(=O)c2c1 | 8.1 µM | > 2 µM | 8.1 µM | 8.1 µM | 2 µM | –
CC(=O)Nc1ccc(O)c(C(=O)/C=C/c2ccccc2F)c1 | 33.8 µM | 12.3 µM | 33.8 µM | 33.8 µM | > 125 µM | > 10.2
Nc1ccc2oc(-c3ccccc3)cc(=O)c2c1 [6-AMINOFLAVONE] | 209 µM | > 36 µM | 209 µM | 209 µM | 36 µM | –
CC(=O)Nc1ccc2oc(-c3ccc(F)cc3)c(O)c(=O)c2c1 | 34.1 µM | > 26 µM | 34.1 µM | 34.1 µM | 26 µM | –
COc1cccc(-c2cc(=O)c3cc(N)ccc3o2)c1 | 247 µM | 31 µM | 247 µM | 247 µM | > 125 µM | > 4
COc1c(-c2ccccc2)oc2ccc(NC(C)=O)cc2c1=O | 200 µM | 18 µM | 200 µM | 200 µM | > 125 µM | > 6.9
Nc1ccc2oc(-c3ccc(F)cc3)c(O)c(=O)c2c1 | 92.6 µM | > 4 µM | 92.6 µM | 92.6 µM | 4 µM | –
COc1ccccc1-c1cc(=O)c2cc(NC(C)=O)ccc2o1 | 226 µM | > 50 µM | 226 µM | 226 µM | 50 µM | –
COc1ccc(-c2oc3ccc(NC(C)=O)cc3c(=O)c2OC)cc1 | 369 µM | 21 µM | 369 µM | 369 µM | > 50 µM | > 2.4
COc1c(-c2ccccc2)oc2ccc(N)cc2c1=O | 126 µM | 20 µM | 126 µM | 126 µM | 74 µM | 3.7
COc1c(-c2ccc(F)cc2)oc2ccc(NC(C)=O)cc2c1=O | 317 µM | 23 µM | 317 µM | 317 µM | > 125 µM | > 5.4
CC(=O)Nc1ccc(O)c(C(=O)/C=C/c2cccc(F)c2)c1 | 30.1 µM | 15.7 µM | 30.1 µM | 30.1 µM | 78.6 µM | 5
Nc1ccc2oc(-c3ccccc3F)c(O)c(=O)c2c1 | 44.5 µM | > 38 µM | 44.5 µM | 44.5 µM | 38 µM | –
Nc1ccc2oc(-c3cccc(F)c3)c(O)c(=O)c2c1 | 35.3 µM | > 30 µM | 35.3 µM | 35.3 µM | 30 µM | –
CC(=O)Nc1ccc(O)c(C(=O)/C=C/c2ccc(C(F)(F)F)cc2)c1 | 21.1 µM | 11.6 µM | 21.1 µM | 21.1 µM | 15.5 µM | 1.3
COc1cccc2c1C(=O)c1c(O)c3c(c(O)c1C2=O)C[C@@](O)(C(=O)CO)C[C@@H]3O[C@H]1C[C@H](N)[C@H](O)[C@H](C)O1 [DOXORUBICIN] | – | – | – | – | 0.07 µM | –

SMILES | IC50 [1] | IC50 (Plasmodium falciparum) | IC50 [2] | CC50 at 96 h [3] | IC50 (THP-1) | selectivity ratio [4]
COc1cccc(/C=C/C(=O)c2cc(NC(C)=O)ccc2O)c1 | 40 µM | 13.2 µM | 40 µM | 40 µM | 93.7 µM | 7.1
CC(=O)Nc1ccc(O)c(C(=O)/C=C/c2cccc(C(F)(F)F)c2)c1 | 32.1 µM | 11.3 µM | 32.1 µM | 32.1 µM | 8.4 µM | –
COc1ccc(/C=C/C(=O)c2cc(NC(C)=O)ccc2O)cc1 | 38.7 µM | 6.7 µM | 38.7 µM | 38.7 µM | 59.2 µM | 8.8
COc1c(-c2ccc(F)cc2)oc2ccc(N)cc2c1=O | 141 µM | 33 µM | 141 µM | 141 µM | 36 µM | 1.1
COc1ccccc1-c1oc2ccc(N)cc2c(=O)c1O | 222 µM | 46 µM | 222 µM | 222 µM | 102 µM | 2.2
COc1c(-c2ccccc2F)oc2ccc(NC(C)=O)cc2c1=O | 180 µM | 15 µM | 180 µM | 180 µM | > 125 µM | > 8.3
Nc1ccc2oc(-c3ccc(F)cc3)cc(=O)c2c1 | 264 µM | > 10 µM | 264 µM | 264 µM | 10 µM | –
CC(=O)Nc1ccc2oc(-c3ccc(C(F)(F)F)cc3)c(O)c(=O)c2c1 | 7.3 µM | > 50 µM | 7.3 µM | 7.3 µM | > 50 µM | –
CC(=O)Nc1ccc2oc(-c3cccc(F)c3)cc(=O)c2c1 | 240 µM | 50 µM | 240 µM | 240 µM | > 125 µM | > 2.5
Nc1ccc2oc(-c3ccc(C(F)(F)F)cc3)c(O)c(=O)c2c1 | 3.9 µM | > 50 µM | 3.9 µM | 3.9 µM | > 125 µM | –
CC(=O)Nc1ccc2oc(-c3ccccc3F)c(O)c(=O)c2c1 | 171 µM | > 47 µM | 171 µM | 171 µM | 47 µM | –
CC(=O)Nc1ccc2oc(-c3ccc(F)cc3)cc(=O)c2c1 | 203 µM | > 22 µM | 203 µM | 203 µM | 22 µM | –
CC(=O)Nc1ccc2oc(-c3cccc(F)c3)c(O)c(=O)c2c1 | 26.5 µM | > 36 µM | 26.5 µM | 26.5 µM | 36 µM | –
CC(=O)Nc1ccc2oc(-c3ccccc3)c(O)c(=O)c2c1 | 64.7 µM | > 36 µM | 64.7 µM | 64.7 µM | 36 µM | –
COc1ccc(-c2oc3ccc(NC(C)=O)cc3c(=O)c2O)cc1 | 98.7 µM | > 9 µM | 98.7 µM | 98.7 µM | 9 µM | –
COc1ccc(-c2oc3ccc(N)cc3c(=O)c2O)cc1 | 239 µM | > 29 µM | 239 µM | 239 µM | 29 µM | –
Nc1ccc2oc(-c3ccccc3F)cc(=O)c2c1 | 283 µM | > 44 µM | 284 µM | 283 µM | 44 µM | –
CC(=O)Nc1ccc2oc(-c3ccccc3)cc(=O)c2c1 | 184 µM | > 50 µM | 184 µM | 184 µM | 97 µM | –
COc1cccc(-c2oc3ccc(NC(C)=O)cc3c(=O)c2O)c1 | 33.3 µM | 50 µM | 33.3 µM | 33.3 µM | 50 µM | –
COc1cccc(-c2oc3ccc(N)cc3c(=O)c2O)c1 | 40.8 µM | > 2 µM | 40.8 µM | 40.8 µM | 2 µM | –
Nc1ccc2oc(-c3cccc(C(F)(F)F)c3)cc(=O)c2c1 | 138 µM | > 34 µM | 138 µM | 138 µM | 34 µM | –
CC(=O)Nc1ccc2oc(-c3cccc(C(F)(F)F)c3)cc(=O)c2c1 | 10 µM | 50 µM | 10 µM | 10 µM | 50 µM | –
CC(=O)Nc1ccc2oc(-c3cccc(C(F)(F)F)c3)c(O)c(=O)c2c1 | 5.7 µM | > 1 µM | 5.7 µM | 5.7 µM | 1 µM | –
